SKN-1 block: C. elegans SKN-1 inhibition; inhibition, % at 21.8 µM; 0.49% of 360,000 active; C. elegans VP596 Pgst-4::GFP/RFP ratio, acrylamide-induced, 24 h;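 active = interference check ratio from 0.5 to 1.5 plus GFP to RFP signal ratio inhibition reaching or exceeding a fixed threshold, cut at about 30% in these data, passing the limit was not always enough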
Arrestin-AP2 inh: human beta-arrestin and AP2 interaction inhibition; 0.31% of 340,000 active; FITC-arrestin peptide / GST-AP2 beads, flow cytometry; AP2 beta2 appendage carries R879A mutation; inhibition, % at 10 µM;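 active = inhibition above a set limit, near 3 SD of compounds lacking own fluorescence, cut at about 54% in these data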
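System: GST-AP2 R879A bound to glutathione beads, E. coli-expressed. Also added: 50 nM FITC-arrestin peptide. Schedule: compound with beads 12 min RT, then probe 1 h RT. Signal: bead flow cytometry, FITC channel. Read-out basis: percent response.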
Rin1 Abl inh: inhibitors of human Rin1-Abl protein interaction. TR-FRET Rin1/Abl binding, biochemical. inhibition, % at 7.35 µM. 0.4% of 360,000 active; in the data active = inhibition above about 5%, passing the limit was not always enough
TbMetRS inhib: Trypanosoma brucei MetRS inhibition; purified T. brucei MetRS, ATP depletion, Kinase-Glo luminescence; inhibition, % at 11.9 µM; 0.4% of 360,000 active; AID 624268;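 active = inhibition above a per-plate cutoff of the control wells' mean inhibition plus 3 SD, cut at about 5.5% in these data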
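Material: parasite MetRS enzyme / Replication: singlicate, one well per compound / Signal: luminescence of leftover ATP / Schedule: 2 h aminoacylation at 25 °C after 15 min preincubation / Medium: HEPES-MgCl2-KCl buffer plus DTT, spermine, BSA, pyrophosphatase / Doses: 11.9 µM single point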
MT1-MMP act inh: MT1-MMP (human) activation inhibition. GFP/RFP ratio change, % at 20 µM. AID 651647. HT1080 RFP-PRO-GFP cells, GFP/RFP ratio fluorescence, overnight; percent of plate control window, DMSO zero. 0.061% of 360,000 active;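 active = GFP/RFP ratio change of at least 30% with cell ATP level not reduced by more than half and red fluorescence within 50% of control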
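system = RFP-PRO-GFP reporter HT1080 cells | dosing = 20 µM single dose, 1% DMSO | timing = overnight cell settling, then overnight compound exposure, 37 °C, 5% CO2 | read-out basis = GFP/RFP fluorescence ratio | controls = DMSO and RFP-L50D-GFP cell wells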
TbMetRS confirm: Trypanosoma brucei MetRS inhibition confirmed | shares compounds with TbMetRS inhib | T. brucei MetRS enzyme, luminescence (ATP depletion) | inhibition, % at 11.9 µM | 93% of 1,400 active; in the data active = inhibition above about 7%
Jurkat cytotox: counter-screen for T. brucei MetRS inhibitors: Jurkat cell cytotoxicity; shares compounds with TbMetRS inhib; Jurkat cells viability, ATP luminescence; inhibition, % at 8.3 µM; 12% of 1,400 active; in the data active = inhibition above about 15%
TbMetRS FP orth: T. brucei MetRS inhibition, orthogonal assay. shares compounds with TbMetRS inhib. inhibition, % at 11.9 µM. AID 651607. purified T. brucei MetRS, fluorescence polarization. 44% of 1,400 active; in the data active = inhibition above about 17%
Each line names hits and unclear results; the compound was inactive in the other large screens (follow-up assays come after a bar, where shown). Only some compounds are listed: those with a hit (about 1.6% of all), similar ones and a draw of the others.

Cc1ccc(NC(=O)CN(C)C(=O)CCSc2ccc(F)cc2)cc1	TbMetRS inhib 43 | TbMetRS confirm 80 | Jurkat cytotox inactive | TbMetRS FP orth 60
CC1CCC(NC(=O)c2ccc(-n3cncn3)c([N+](=O)[O-])c2)CC1 (stereo not given)	TbMetRS inhib 12 | TbMetRS confirm 52 | Jurkat cytotox inactive | TbMetRS FP orth 24
O=C(c1c(F)cccc1Cl)N(Cc1ccco1)C1CCS(=O)(=O)C1 (stereo not given)	none (no result: Arrestin-AP2 inh)
CCn1c(C)cc2c(c1=O)C(c1ccc3c(c1)OCO3)C(C#N)=C(N)O2 (stereo not given)	TbMetRS inhib 23 | TbMetRS confirm inactive | Jurkat cytotox inactive | TbMetRS FP orth inactive
CCC(=NNS(=O)(=O)c1ccc(C)cc1)c1ccc(OC)c(C)c1	none (no result: Arrestin-AP2 inh)
CN(C)c1ccc(C=c2c3ccccc3n3c2cc(-c2ccc(Cl)cc2)[n+]3C)cc1	none
COc1ccc(CCNC(=O)CCc2nc3ccccc3[nH]2)cc1OC	TbMetRS inhib 8.3 | TbMetRS confirm 11 | Jurkat cytotox inactive | TbMetRS FP orth inactive
Cc1cccn2c(=O)c(C=NCCO)c(NCc3ccco3)nc12	none
C(=N\Nc1nc2ccccc2[nH]1)/c1c[nH]c2ccccc12	TbMetRS inhib 11.9 | TbMetRS confirm 25.8 | Jurkat cytotox inactive | TbMetRS FP orth 47.4
CSc1ccccc1-c1nnc(-c2ccc(Cl)cc2Cl)o1	none
NS(=O)(=O)c1cccc(NC(=O)CSc2nc3ccc(Cl)cc3[nH]2)c1	TbMetRS inhib 8.1 | TbMetRS confirm 15.8 | Jurkat cytotox inactive | TbMetRS FP orth inactive
Cc1cc(C)n2nc(C(=O)OCC(=O)N(CC(C)C)C3CCS(=O)(=O)C3)nc2n1 (stereo not given)	none
CNC(=S)NNC(=O)c1ccc(=O)n(Cc2ccc(Cl)cc2Cl)c1	TbMetRS inhib 7.8 | TbMetRS confirm 20.0 | Jurkat cytotox inactive | TbMetRS FP orth inactive
CC(=O)c1ccc(NCC2COc3ccccc3O2)c([N+](=O)[O-])c1 (stereo not given)	none
Cc1ccc(N2CCN(C(C(=O)Nc3c(C)cccc3C)c3cccc(F)c3)CC2)cc1 (stereo not given)	none (no result: Arrestin-AP2 inh, Rin1 Abl inh)
O=C(NCc1ccncc1)[C@@H]1CCCN1C(=O)[C@H]1CCCN1C(=O)c1cccc2ccccc12	none (no result: Arrestin-AP2 inh, Rin1 Abl inh)
O=C(C[C@H]1C(=O)N(Cc2ccccc2)C[C@@H]1c1ccc(Br)cc1)Nc1ccc(Br)cc1	TbMetRS inhib 77.4 (no result: Arrestin-AP2 inh) | TbMetRS confirm 93.5 | Jurkat cytotox inactive | TbMetRS FP orth 83.0
O=C(O)[C@H]1CCCN1C(=O)c1ccccc1N1C(=O)[C@@H]2Cc3c([nH]c4ccccc34)C(c3cccc(Cl)c3)N2C1=O (stereo not given in full)	TbMetRS inhib 8.3 | TbMetRS confirm 18.3 | Jurkat cytotox inactive | TbMetRS FP orth inactive
O=C(CSc1nnc2ccc(-c3ccc(Br)cc3)nn12)NCC1CCCO1 (stereo not given)	TbMetRS inhib 8.0 | TbMetRS confirm 32.8 | Jurkat cytotox inactive | TbMetRS FP orth inactive
O=C(COc1ccc2ccccc2c1)Nc1nc2ccccc2[nH]1	TbMetRS inhib 9.1 | TbMetRS confirm 12.5 | Jurkat cytotox inactive | TbMetRS FP orth inactive
COc1cc(NC(=O)C2(C)CCN2C(C)C)cc(OC)c1OC (stereo not given)	none (no result: Arrestin-AP2 inh)
CCn1c(SCC(=O)NC2CCCC2)nc2c(c1=O)SCC2	none (no result: Arrestin-AP2 inh)
CCC/C=C/c1ccc(CN2C(C(C)C)C(=O)N(Cc3cn(CC4CCCCC4)nn3)CCS2(=O)=O)cc1 (stereo not given)	none (no result: Arrestin-AP2 inh)
Cc1[nH]c2ccccc2c1/C=N/Nc1nc2ccccc2[nH]1	TbMetRS inhib 8.3 | TbMetRS confirm 29.4 | Jurkat cytotox inactive | TbMetRS FP orth 29.9
CCOc1cc(N2CCOCC2)c(OCC)cc1NC(=O)C(C)C	none
O=C(NCc1cc(Cl)cc(Cl)c1)c1ccc2sc([C@@H]3O[C@H](CO)[C@H](O)[C@H](O)[C@H]3O)nc2c1	TbMetRS inhib 17.7 (no result: Arrestin-AP2 inh) | TbMetRS confirm 51.0 | Jurkat cytotox inactive | TbMetRS FP orth 27.0
Cc1ccc(/C=C/C(=O)N2CCc3ccccc32)o1	none
COc1ccccc1C1CC(c2ccc(Cl)cc2Cl)Nc2nc(N)nn21 (stereo not given)	TbMetRS inhib 6.6 | TbMetRS confirm 15 | Jurkat cytotox inactive | TbMetRS FP orth inactive
O=C1C(Cl)=C(N2CCC(C(=O)O)CC2)C(=O)c2ccccc21	none
CCCCc1c(-c2cccc(Br)c2)ncn1CCc1ccccc1OC	none (no result: Arrestin-AP2 inh, Rin1 Abl inh)
CCCc1ccc(-c2c(C)sc(N)c2C#N)cc1	TbMetRS inhib 27 | TbMetRS confirm 17 | Jurkat cytotox inactive | TbMetRS FP orth inactive
Nc1cccc2nsnc12	none
O=C(NCc1n[nH]c(=S)n1Cc1ccccc1)c1ccc(Cl)cc1Cl	TbMetRS inhib 5.8 | TbMetRS confirm 12.7 | Jurkat cytotox inactive | TbMetRS FP orth inactive
Cc1[nH]c2ccccc2c1C(=O)C(=O)N1CCN(C(=O)c2ccco2)CC1	TbMetRS inhib 6.4 | TbMetRS confirm 10.6 | Jurkat cytotox inactive | TbMetRS FP orth inactive
Cc1ccc(CCNC(=O)CCc2nc3ccccc3[nH]2)cc1	TbMetRS inhib 21 | TbMetRS confirm 37 | Jurkat cytotox inactive | TbMetRS FP orth inactive
Cn1nc(C(F)(F)F)c(-c2ccc(F)cc2)c1NC(=O)Nc1ccc(F)cc1	TbMetRS inhib 9.4 | TbMetRS confirm 21 | Jurkat cytotox inactive | TbMetRS FP orth inactive
Cc1ccc2c(c1)c1nnc(SCC(=O)Nc3cccc(Cl)c3C)nc1n2CC(=O)O	TbMetRS inhib 22.6 | TbMetRS confirm 64.6 | Jurkat cytotox inactive | TbMetRS FP orth 32.7
Cc1cc2cc(CNC(=O)Cc3cccs3)ccc2n1C	none
CCc1nc(NCc2ccccc2)c(C#N)c2c1CCCC2	none
O=C(Cn1cccn1)N1CCCC(N2CCN(c3ccccc3F)CC2)C1 (stereo not given)	none
COc1ccccc1CCC(=O)NNC(=O)Cn1nc(C)cc1C	none (no result: Arrestin-AP2 inh)
COCCNC(=O)C1(C)CCCN(C(=O)c2ccc(C#N)cc2)C1 (stereo not given)	none (no result: Arrestin-AP2 inh)
COC(=O)c1sc(-c2ccc(Cl)cc2)cc1NC(=O)COCC(=O)O	TbMetRS inhib 38.3 | TbMetRS confirm 37.0 | Jurkat cytotox inactive | TbMetRS FP orth 24.8
Cc1nccn1CC(O)COc1ccc(Cl)cc1Cl (stereo not given)	TbMetRS inhib 9.5 | TbMetRS confirm 11.3 | Jurkat cytotox inactive | TbMetRS FP orth inactive
